Bioassay records: PubChem BioAssay, several laboratories
CCR6 antagonist = CCR6 (human) receptor antagonism; AID 493098; CHO-K1 CCR6 PathHunter beta-arrestin, luminescence, CCL20-stimulated; actives 0.49% (n = 340,000); inhibition, % at 20 µM;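 active means compounds whose inhibition of the agonist-driven luminescence signal at 20 µM reaches about 50%, limit read from the data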;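 further: cells stimulated with CCL20 at 14 nM final; plate controls were DMSO with CCL20 for no effect and DMSO without agonist for full effect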
Target sequence (P51684 whole entry, looked up): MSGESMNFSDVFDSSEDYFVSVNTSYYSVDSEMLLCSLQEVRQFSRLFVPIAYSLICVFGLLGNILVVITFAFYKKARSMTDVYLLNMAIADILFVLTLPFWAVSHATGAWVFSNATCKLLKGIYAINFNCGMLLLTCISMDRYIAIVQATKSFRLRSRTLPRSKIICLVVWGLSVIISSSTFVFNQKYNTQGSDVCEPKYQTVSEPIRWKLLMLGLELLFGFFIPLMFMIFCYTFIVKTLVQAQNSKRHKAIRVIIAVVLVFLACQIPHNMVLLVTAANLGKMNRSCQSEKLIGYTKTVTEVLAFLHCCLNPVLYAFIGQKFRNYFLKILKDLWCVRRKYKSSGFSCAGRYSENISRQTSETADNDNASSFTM
EBI2 antag = EBI2 (human) antagonism; P32249; EBI2 beta-arrestin recruitment, luminescence, 7a,25-OHC stimulated; inhibition, % at 5 µM; actives 0.81% (n = 360,000); AID 651636; in the data active means inhibition above about 38%;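 further: enzyme fragment complementation signal reports receptor beta-arrestin coupling in cells; 0% = agonist plus DMSO wells and 100% = wells without agonist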
APJ antagonist = APJ receptor antagonism; CHO-K1 APJ beta-arrestin complementation, luminescence; P35414; actives 0.32% (n = 330,000); inhibition, % at 20 µM;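 active means inhibition above about 40% at 20 µM, limit read from the data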;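 further: cells challenged with 10 nM apelin-13 agonist together with compound; plate controls were apelin-13 plus DMSO wells for no effect and DMSO wells lacking apelin-13 for full effect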
APJ ag = activates the human apelin receptor APJ; P35414; CHO-K1 APJ PathHunter beta-arrestin, luminescence; 0% DMSO wells, 100% apelin; activation, % at 20 µM; actives 0.11% (n = 330,000);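 active means activation more than six SD over the plate average, tested at 20 µM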;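 further: 0% = DMSO alone and 100% = apelin-13 at 10 nM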
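Material: engineered CHO-K1 APJ arrestin reporter cells; amount: 1000 CHO-K1 reporter cells seeded per well; incubation: compound stimulation 90 min at 25 °C, detection 60 min; signal: luminescent beta-gal fragment complementation, chemiluminescent substrate; read-out basis: APJ agonist activity; controls: DMSO-only wells as negative, 10 nM Apelin-13 as positive control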
CXCR6 inh = inhibitors of human CXCR6 receptor; CHO-K1 PathHunter CXCR6 beta-arrestin, luminescence; inhibition, % at 20 µM; O00574; AID 602244; actives 0.36% (n = 360,000); in the data active means inhibition above about 34%, passing the limit was not always enough;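 further: antagonist mode with CXCL16 agonist at 10 nM final; 0% = 10 nM CXCL16 with DMSO and 100% = unstimulated wells without agonist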
Target sequence (O00574 whole entry, looked up): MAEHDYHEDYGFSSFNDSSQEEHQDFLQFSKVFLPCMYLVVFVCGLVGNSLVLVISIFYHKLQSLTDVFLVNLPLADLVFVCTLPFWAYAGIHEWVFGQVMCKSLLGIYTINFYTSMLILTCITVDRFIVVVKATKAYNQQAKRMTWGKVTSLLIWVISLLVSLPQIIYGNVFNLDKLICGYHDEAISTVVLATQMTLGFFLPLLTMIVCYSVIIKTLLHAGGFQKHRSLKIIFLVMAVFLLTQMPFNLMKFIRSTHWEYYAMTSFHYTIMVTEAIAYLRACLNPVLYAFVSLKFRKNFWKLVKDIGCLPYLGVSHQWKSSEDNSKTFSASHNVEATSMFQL
m5-HT2A agonist = activates the mouse 5-HT2A serotonin receptor; CHO-K1 mHTR2A beta-arrestin complementation, luminescence; percent of 30 µM serotonin response; P35363; actives 0.66% (n = 360,000); activation, % at 7.6 µM;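 active means activation above a run cutoff, the mean activation of all tested compounds plus 3 SD, cut at about 14% in these data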;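 further: 0% = plate median of compound wells and 100% = 30 µM serotonin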
MOR ag counter = activates human mu opioid receptor in HTR2A counterscreen; shares compounds with m5-HT2A agonist; U2OS OPRM1 beta-arrestin PathHunter, luminescence; DMSO 0%, DAMGO 9.3 µM 100%; activation, % at 9.3 µM; actives 5.3% (n = 2,300);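 active means mean activation above the mean of DMSO-only wells plus 3 SD, cut at about 0.5% in these data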
m5-HT2A ag conf = confirmation of mouse HTR2A serotonin receptor agonists; actives 19% (n = 2,300); CHO-K1 PathHunter beta-arrestin recruitment, luminescence; DMSO 0%, 30 µM serotonin 100%; AID 624381; activation, % at 7.6 µM; shares compounds with m5-HT2A agonist;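 active means mean activation across triplicates above the hit threshold derived in the original primary screen, cut at about 15% in these data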
An asterisk follows results filed as active. The list is not random: actives were taken first. Their share in the collection is about 2.1%.

How did CCn1c(=O)cc(SCC(=O)NCCCN2CCN(c3ccccc3F)CC2)c2ccccc21 do in these assays?
CCR6 antagonist: 1.4; EBI2 antag: -0.9; APJ antagonist: 11.2; APJ ag: 0.8; CXCR6 inh: -1.2; m5-HT2A agonist: 28.2*; MOR ag counter: 0.0; m5-HT2A ag conf: 77.7*

How did O=C(C1CCN(c2ncnc3c2nc2n3CCCCC2)CC1)N1CCN(c2cccc(Cl)c2)CC1 do in these assays?
CCR6 antagonist: 19.4; EBI2 antag: 6.0; APJ antagonist: 3.7; APJ ag: -0.1; CXCR6 inh: -4.5; m5-HT2A agonist: 18.2*; MOR ag counter: -0.6; m5-HT2A ag conf: -1.3

Results for O=C(CSc1nc2ccc(Nc3nc(N4CCOCC4)nc(N4CCOCC4)n3)cc2s1)Nc1ccccc1Cl ?
CCR6 antagonist: -2.5; EBI2 antag: 9.5; APJ antagonist: -30.1; APJ ag: 2.7; CXCR6 inh: -6.4; m5-HT2A agonist: 7.1

What do the screens show for `O=C(NCCCN1CCN(c2ccccc2F)CC1)C1CC(=O)N(C2CCCC2)C1` (centres undefined)?
CCR6 antagonist: -0.6; EBI2 antag: -0.6; APJ antagonist: -7.7; APJ ag: -1.1; CXCR6 inh: -8.7; m5-HT2A agonist: 16.6*; MOR ag counter: -0.5; m5-HT2A ag conf: 38.8*

What do the screens show for `CC(C)(C)Nc1nc2ccc([N+](=O)[O-])cc2o1`?
CCR6 antagonist: 2.3; EBI2 antag: 13.6; APJ antagonist: -19.5; APJ ag: 0.5; CXCR6 inh: 10.4; m5-HT2A agonist: 14.7*; MOR ag counter: -0.6; m5-HT2A ag conf: -5.6

How did Cc1ccc(SC[C@H](CC(C)C)N2CCN(CCc3ccccc3)CCC2=O)cc1 do in these assays?
CCR6 antagonist: 21.4; EBI2 antag: 13.5; APJ antagonist: 14.4; APJ ag: -2.4; CXCR6 inh: 6.2; m5-HT2A agonist: -12.8

What do the screens show for `CC(C)NC(=O)C1(C)CN(S(C)(=O)=O)CC(=O)N1C1CCN(Cc2ccccc2)CC1` (centres undefined)?
EBI2 antag: 6.0; m5-HT2A agonist: 27.1*; MOR ag counter: -0.5; m5-HT2A ag conf: -2.1

Results for C=C(C)CNC(=S)N/N=C(\C)c1ccc(Cl)s1 ?
CCR6 antagonist: 19.1; EBI2 antag: 17.6; APJ antagonist: 19.4; APJ ag: -6.3; CXCR6 inh: 18.0; m5-HT2A agonist: -2.7

What do the screens show for `CC(C)(C)n1nnnc1C(C1CC1)N1CCN(C/C=C/c2ccccc2)CC1` (centres undefined)?
EBI2 antag: 1.1; CXCR6 inh: -0.1; m5-HT2A agonist: 19.9*; MOR ag counter: -0.5; m5-HT2A ag conf: 34.8*

Results for CSc1ccc(NC(=O)N2CCN(c3nc4ccccc4s3)CC2)cc1 ?
CCR6 antagonist: 6.8; EBI2 antag: 15.1; APJ antagonist: -1.4; APJ ag: -3.1; CXCR6 inh: -12.4; m5-HT2A agonist: 17.5*; MOR ag counter: 0.5*; m5-HT2A ag conf: 0.6

What do the screens show for `Cc1ccc(NC(=O)C2(C)CCN2C(=O)C2CCCCC2)cc1C` (centres undefined)?
EBI2 antag: 6.3; CXCR6 inh: -4.7; m5-HT2A agonist: -5.7

What do the screens show for `COc1cc(/C=N/NC(=O)C(=O)NCc2ccco2)cc(Br)c1O`?
CCR6 antagonist: 16.0; EBI2 antag: -13.4; APJ antagonist: 13.1; APJ ag: -1.8; CXCR6 inh: 9.2; m5-HT2A agonist: 0.0

Results for O=C(Nc1ccccc1)c1cnc2n(c1=O)CCS2 ?
CCR6 antagonist: 6.9; EBI2 antag: -11.8; APJ antagonist: -51.1; APJ ag: -2.7; CXCR6 inh: 6.0; m5-HT2A agonist: 2.8

Results for CCCCc1cc(=O)oc2cc(OC(C)C(=O)NCc3ccccn3)c(Cl)cc12 (centres undefined) ?
CCR6 antagonist: 21.5; EBI2 antag: 16.6; APJ antagonist: -16.7; APJ ag: -3.8; CXCR6 inh: 2.9; m5-HT2A agonist: 17.1*; MOR ag counter: -0.5; m5-HT2A ag conf: -2.7

What do the screens show for `O=C(Cc1ccccc1)NCC(=O)N/N=C/c1ccc([N+](=O)[O-])s1`?
CCR6 antagonist: 5.2; EBI2 antag: 0.0; APJ antagonist: -10.1; APJ ag: 1.6; CXCR6 inh: -12.3; m5-HT2A agonist: 18.5*; MOR ag counter: -0.1; m5-HT2A ag conf: -0.7

What do the screens show for `CC(=O)N1c2ccc(S(=O)(=O)NCC3CCC(C(=O)NC4CCCCC4C)CC3)cc2CC1C` (centres undefined)?
CCR6 antagonist: 7.5; EBI2 antag: 1.4; APJ antagonist: 17.4; APJ ag: -0.2; CXCR6 inh: 1.5; m5-HT2A agonist: 4.4

What do the screens show for `Cc1ccc(S(=O)(=O)c2cnc(-c3ccccc3)nc2N2CCN(C)CC2)cc1`?
CCR6 antagonist: 17.9; EBI2 antag: 9.9; APJ antagonist: -23.8; APJ ag: -3.8; CXCR6 inh: 10.8; m5-HT2A agonist: 51.5*; MOR ag counter: -0.5; m5-HT2A ag conf: 17.0*

How did CCc1noc(C)c1C(=O)Nc1nc(-c2ccccc2)c(C(C)=O)s1 do in these assays?
CCR6 antagonist: 18.9; EBI2 antag: -4.0; APJ antagonist: 0.2; APJ ag: -4.2; CXCR6 inh: 0.9; m5-HT2A agonist: 35.0*; MOR ag counter: -0.6; m5-HT2A ag conf: 8.6

What do the screens show for `COc1cc(/C=C2/SC(=S)N(Cc3ccccc3)C2=O)ccc1OCC(=O)O`?
CCR6 antagonist: 13.7; EBI2 antag: 2.9; APJ antagonist: -9.3; APJ ag: -0.8; CXCR6 inh: -1.4; m5-HT2A agonist: 5.5

How did CCCNCC1C(Oc2ccc(Cl)cc2Cl)C(=O)N1c1cccc(C)c1C (centres undefined) do in these assays?
CCR6 antagonist: 26.4; EBI2 antag: 6.0; APJ antagonist: 12.6; APJ ag: -5.0; CXCR6 inh: 0.4; m5-HT2A agonist: 17.1*; MOR ag counter: 0.3; m5-HT2A ag conf: 8.2

Results for Cn1c(O)c(N=Nc2ccccc2)c2ccccc21 ?
CCR6 antagonist: 9.8; EBI2 antag: 2.6; APJ antagonist: 3.3; APJ ag: -4.6; CXCR6 inh: -0.3; m5-HT2A agonist: 0.4

What do the screens show for `CCCCCc1cc(=O)oc2c(C(CCN3CCCC3)c3ccc(N(C)C)cc3)c(OC)cc(OC)c12` (centres undefined)?
CCR6 antagonist: -13.3; EBI2 antag: -7.0; APJ antagonist: 8.4; APJ ag: 11.8; CXCR6 inh: -10.2; m5-HT2A agonist: -14.4
